The source made the active and inactive calls. The calls are words filed in the database; no cut-off is given here.
Tests used:
[1] = Elimination rate constant in Wistar rat kidney at 10 mg/kg, po after 0.5 to 72 hrs by HPLC analysis; format: ADME, organism-based
How it was run: (§1)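 Wistar rats were dosed orally and killed by abdominal aorta transection at 0.5, 1, 2, 4, 6, 8, 12, 24, 48 and 72 h. Organs were excised at once, minced and homogenized at 4 °C in normal saline to a 25% (w/v) homogenate. After spinning at 3000 × g, 4 °C, 10 min, supernatants were analysed by HPLC. Values are mean ± SEM, n = 5 per point.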

[2] = Terminal half life in Wistar rat kidney at 10 mg/kg, po after 0.5 to 72 hrs by HPLC analysis; format: ADME, organism-based; conditions: read-out: beta t1/2 (converted); how it was run: as §1
Kidney = test: AUC (0 to 72 hrs) in Wistar rat kidney at 10 mg/kg, po by HPLC analysis; format: ADME, organism-based; set-up: dose 10 mg/kg, time < 72 hr, route oral; conditions: in vivo; how it was run: as §1
[3] = Tmax in Wistar rat brain at 10 mg/kg, po after 0.5 to 72 hrs by HPLC analysis; format: ADME, organism-based; how it was run: as §1
[4] = Cmax in Wistar rat brain at 10 mg/kg, po after 0.5 to 72 hrs by HPLC analysis; format: ADME, organism-based; set-up: dose 10 mg/kg, route oral; how it was run: as §1
[5] = Elimination rate constant in Wistar rat brain at 10 mg/kg, po after 0.5 to 72 hrs by HPLC analysis; format: ADME, organism-based; how it was run: as §1
[6] = Terminal half life in Wistar rat brain at 10 mg/kg, po after 0.5 to 72 hrs by HPLC analysis; format: ADME, organism-based; conditions: read-out: beta t1/2 (converted); how it was run: as §1
Brain = test: AUC (0 to 72 hrs) in Wistar rat brain at 10 mg/kg, po by HPLC analysis; format: ADME, organism-based; set-up: dose 10 mg/kg, time < 72 hr, route oral; conditions: in vivo; how it was run: as §1
[7] = Tmax in Wistar rat stomach at 10 mg/kg, po after 0.5 to 72 hrs by HPLC analysis; format: ADME, organism-based; how it was run: as §1
[8] = Cmax in Wistar rat stomach at 10 mg/kg, po after 0.5 to 72 hrs by HPLC analysis; format: ADME, organism-based; set-up: dose 10 mg/kg, route oral; how it was run: as §1
[9] = Elimination rate constant in Wistar rat stomach at 10 mg/kg, po after 0.5 to 72 hrs by HPLC analysis; format: ADME, organism-based; how it was run: as §1
[10] = Terminal half life in Wistar rat stomach at 10 mg/kg, po after 0.5 to 72 hrs by HPLC analysis; format: ADME, organism-based; conditions: read-out: beta t1/2 (converted); how it was run: as §1
Stomach = test: AUC (0 to 72 hrs) in Wistar rat stomach at 10 mg/kg, po by HPLC analysis; format: ADME, organism-based; set-up: time < 72 hr, dose 10 mg/kg, route oral; conditions: in vivo; how it was run: as §1
[11] = Acute toxicity in ICR mouse assessed as mortality at 1200 mg/kg, ig administered daily for 2 weeks measured during compound dosing; format: organism-based; conditions: in vivo, po
How it was run: (§2)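 ICR mice, sixty in total, half male and half female, 20 ± 2 g. Intragastric dosing at 1200, 1600, 2133.3, 2844.40, 5056.79 or 6742.38 mg/kg. Animals watched daily over two weeks for survival and physiological abnormalities or untoward reactions. Percent mortality recorded per dose group.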

[12] = Acute toxicity in ICR mouse assessed as mortality at 1600 mg/kg, ig administered daily for 2 weeks measured during compound dosing; format: organism-based; conditions: in vivo, po; how it was run: as §2
[13] = Acute toxicity in ICR mouse assessed as mortality at 2133.30 mg/kg, ig administered daily for 2 weeks measured during compound dosing; format: organism-based; conditions: in vivo, po, 2133.3 mg/kg; how it was run: as §2
[14] = Acute toxicity in ICR mouse assessed as mortality at 2844.40 mg/kg, ig administered daily for 2 weeks measured during compound dosing; format: organism-based; conditions: in vivo, po, 2844.4 mg/kg; how it was run: as §2
[15] = Acute toxicity in ICR mouse assessed as mortality at 5056.79 mg/kg, ig administered daily for 2 weeks measured during compound dosing; format: organism-based; conditions: in vivo, po; how it was run: as §2
[16] = Acute toxicity in ICR mouse assessed as mortality at 6742.38 mg/kg, ig administered daily for 2 weeks measured during compound dosing; format: organism-based; conditions: in vivo, po; how it was run: as §2
[17] = Acute toxicity in ICR mouse assessed as mortality administered intragastrically daily for 2 weeks measured during compound dosing; format: organism-based; conditions: in vivo, po
How it was run: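 Sixty normal ICR mice (half male, half female, 20 ± 2 g) given intragastric doses of 1200, 1600, 2133.3, 2844.40, 5056.79 and 6742.38 mg/kg. Survival checked daily for two weeks.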

Mus musculus [18] = test: Acute toxicity in ICR mouse assessed as skin changes at 1200 mg/kg, ig administered daily for 2 weeks measured during compound dosing; format: organism-based; conditions: in vivo, po, 336 h; how it was run: as §2
Mus musculus [19] = test: Acute toxicity in ICR mouse assessed as mobility at 1200 mg/kg, ig administered daily for 2 weeks measured during compound dosing; format: organism-based; conditions: in vivo, po, 336 h; how it was run: as §2
Mus musculus [20] = test: Acute toxicity in ICR mouse assessed as aggressiveness at 1200 mg/kg, ig administered daily for 2 weeks measured during compound dosing; format: organism-based; conditions: in vivo, po, 336 h; how it was run: as §2
Mus musculus [21] = test: Acute toxicity in ICR mouse assessed as respiratory movements at 1200 mg/kg, ig administered daily for 2 weeks measured during compound dosing; format: organism-based; conditions: in vivo, po, 336 h; how it was run: as §2
Mus musculus [22] = test: Acute toxicity in ICR mouse assessed as hyperthyroidism at 1600 to 6742.38 mg/kg, ig administered daily for 2 weeks measured 5 hrs post last dose; format: organism-based; conditions: in vivo, po; how it was run: as §2
Mus musculus [23] = test: Acute toxicity in ICR mouse assessed as change in body weight at 1200 to 6742.38 mg/kg, ig administered daily for 2 weeks during compound dosing; format: organism-based; conditions: in vivo, po, 336 h
How it was run: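 Male and female ICR mice (20 ± 2 g) received intragastric doses of 1200–6742.38 mg/kg. Body weight of surviving mice compared after two weeks of observation.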

Mus musculus [24] = test: Acute toxicity in ICR mouse assessed as obvious untoward reaction at 1200 to 6742.38, ig administered daily for 2 weeks during compound dosing; format: organism-based; conditions: in vivo, po, 336 h; how it was run: as §2
Mus musculus [25] = test: Acute toxicity in ICR mouse assessed as pathological changes in organs and tissues at 1200 to 6742.38, ig administered daily for 2 weeks measured on 15th day; format: organism-based; conditions: in vivo, po, 336 h
How it was run: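 ICR mice of both sexes (20 ± 2 g) dosed intragastrically at 1200–6742.38 mg/kg and observed for two weeks. Surviving mice then dissected and examined with the naked eye.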

Rattus norvegicus [26] = test: Antihypertensive activity in spontaneous hypertensive rat model assessed as reduction in mean blood pressure at 10 mg/kg, po administered for 12 hrs; format: functional, organism-based
How it was run: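 Male SHRs were randomized, n = 6 per group. Compound was suspended in DMSO/oleic acid (1:4) and given by oral gavage; vehicle controls got the same volume of solvent. SBP and DBP were recorded in conscious animals by noninvasive tail-artery manometry. MBP = (SBP − DBP)/3 + DBP. Data are mean ± SEM, with p < 0.05 taken as significant.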

Rattus norvegicus [27] = test: Effect on heart rate in spontaneous hypertensive rat model at 10 and 15 mg/kg, po; format: ADME, organism-based; conditions: in vivo
Mus musculus [28] = test: Acute toxicity in ICR mouse assessed as mortality at 1200 to 6742.38 mg/kg, ig administered daily for 2 weeks during compound dosing; format: organism-based; conditions: in vivo, po, 336 h; how it was run: as §2

With `CCCCc1nc(Cl)c(C(=O)O)n1Cc1ccc(-c2ccccc2-c2noc(=O)[nH]2)cc1` the k el [1] was 1.11e-05 s⁻¹, the half-life [2] was 15.6 h and the AUC (Kidney) was 202.97 ng·h/g. For the same compound, the Tmax [3] was 2 h, the Cmax [4] was 5.8 ng/g and the k el [5] was 1.14e-05 s⁻¹. It also gave a half-life [6] of 16.9 h, an AUC (Brain) of 123.07 ng·h/g and a Tmax [7] of 0.5 h. For the same compound, the Cmax [8] was 8.91 ng/g, the k el [9] was 1.39e-05 s⁻¹ and the half-life [10] was 15.1 h. It also gave an AUC (Stomach) of 221.03 ng·h/g, a mortality at 336 h [11] of 0% and a mortality at 336 h [12] of 10%. It also gave a mortality at 336 h [13] of 20%, a mortality at 336 h [14] of 40% and a mortality at 336 h [15] of 90%. For the same compound, the mortality at 336 h [16] was 100%, the LD50 at 336 h [17] was 2970 mg/kg and the Activity (Mus musculus [18]) was “Non-toxic”. For the same compound, the Activity (Mus musculus [19]) was “Non-toxic”, the Activity (Mus musculus [20]) was “Non-toxic” and the Activity (Mus musculus [21]) was “Non-toxic”. For the same compound, the Activity (Mus musculus [22]) was “Toxic”, the Activity (Mus musculus [23]) was “Non-toxic” and the Activity (Mus musculus [24]) was “Non-toxic”. The Activity (Mus musculus [25]) was “Non-toxic”, the Activity (Rattus norvegicus [26]) was “Active” and the Activity (Rattus norvegicus [27]) was “Non-toxic”. The Activity (Mus musculus [28]) was “Toxic”.

Reference: ChEMBL document CHEMBL3784931, “Synthesis and evaluation of novel angiotensin II receptor 1 antagonists as anti-hypertension drugs” (Bioorg Med Chem, 2016)
